In one data set the test system is neutrophil granules. The conditions noted are these: ref column Ref. of Table 1 ([5], [8], [9], [42], [60], [61], [65], [75]–[93]); cited from earlier work.
Data set [1] is described as follows: pKa prediction with ACD software. As to conditions: from predicted pKa 3.97.
Data set [2] has as its system lymphocytes, monocytes, erythrocytes and thrombocytes (platelets). The experiment in a line: HAB labeling of other human blood cell populations. Type of data set: cell-based. As to conditions: 10 μM, same conditions as purified neutrophils. The method in brief:
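PBMC were taken from the top layer of the Percoll gradient used for neutrophil purification. Live lymphocytes, erythrocytes, monocytes and thrombocytes were imaged by confocal fluorescence and DIC with probe at 10 μM, using the same settings as for the neutrophils.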

A further data set relates to Caenorhabditis elegans. Kind of data set: HAB labeling of live Caenorhabditis elegans. The conditions noted are these: in vivo.
Data set [3] deals with bovine serum albumin (BSA) (Bos taurus, UniProt P02769). Kind of data set: Protein-dependent fluorogenesis: titration of HAB with BSA in TRIS buffer. Type of data set: binding. The method in brief: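 Probe at 50 μM in Tris buffer (Tris·HCl 10 mM, pH 7.0, NaCl 100 mM, MgCl2 5 mM) was titrated with BSA. Emission spectra were recorded at 360 nm excitation over 0–1 mg mL−1 BSA and at 420 nm excitation over 1–10 mg mL−1. Fluorescence turn-on was taken at 420 nm excitation with 10 mg ml−1 BSA.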

Data set [4] has as its system live primary human neutrophils. The experiment in a line: HAB labeling of live human primary neutrophils. Type of data set: cell-based. The conditions noted are these: 10 μM. The method in brief:
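Neutrophils were purified from human blood: plasma removal, dextran sedimentation of red cells, then a 51–42% Percoll gradient. Remaining red cells were cleared with CD235a beads. Cells went into RPMI/10 mM Hepes at 2 × 10^6 per mL and adhered 20 min at room temperature in glass-bottom dishes. Medium was replaced with probe at 1, 5 or 10 μM in RPMI/Hepes, followed by live confocal fluorescence and DIC imaging.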

Data set [5] in a line: log D7.4 partition coefficient, n-octanol / pH 7.4 PBS. As to conditions: from log D7.4 values. Type of data set: physicochemical. The method in brief:
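Partition coefficients were measured between n-octanol and pH 7.4 phosphate-buffered saline at 20 °C, alongside reference chalcones.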

Data set [6] deals with zebrafish larvae. Kind of data set: Toxicity in live zebrafish larvae. Type of data set: in vivo, zebrafish (Danio rerio). As to conditions: up to 48 h incubation.
Data set [7] deals with zebrafish neutrophil granules. Kind of data set: HAB labeling of live zebrafish embryos and larvae, confocal imaging. The format is in vivo, zebrafish (Danio rerio). The method in brief:
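Wild-type AB or transgenic embryos/larvae (24 hpf to 6 dpf, 28.5 °C staging) were incubated 1 h in the dark at room temperature with probe at 10 μM in Volvic water, from a 10 mM DMSO stock; controls got 0.1% DMSO. For equilibrium imaging, larvae were anaesthetised (tricaine) and mounted in 1% low-melt agarose with probe. For diffusion imaging, larvae were washed and mounted probe-free. Confocal imaging was done at 23–26 °C: excitation 488 nm, emission 550–650 nm.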

The nature of data set [8]: Photophysical study: fluorescence spectra and quantum yields. The conditions noted are these: for solvatochromism Δmaxλem: various solvents, 50 μM. The format is physicochemical.
Another data set relates to myeloperoxidase. The experiment in a line: HAB labeling in myeloperoxidase knock-out. The format is in vivo, zebrafish (Danio rerio). As to conditions: spotless mutant strain, equilibrium conditions.
A further data set has as its system chemokine CXCL12a. The conditions noted are these: 10 μM, zebrafish model ref [56]; cited from earlier work.
The subject of data set [9] is zebrafish larvae. The experiment in a line: Chalcone 18 alone in 72 hpf larvae, confocal imaging. Type of data set: in vivo, zebrafish (Danio rerio).

Chain of bovine serum albumin (BSA) (P02769 25-607): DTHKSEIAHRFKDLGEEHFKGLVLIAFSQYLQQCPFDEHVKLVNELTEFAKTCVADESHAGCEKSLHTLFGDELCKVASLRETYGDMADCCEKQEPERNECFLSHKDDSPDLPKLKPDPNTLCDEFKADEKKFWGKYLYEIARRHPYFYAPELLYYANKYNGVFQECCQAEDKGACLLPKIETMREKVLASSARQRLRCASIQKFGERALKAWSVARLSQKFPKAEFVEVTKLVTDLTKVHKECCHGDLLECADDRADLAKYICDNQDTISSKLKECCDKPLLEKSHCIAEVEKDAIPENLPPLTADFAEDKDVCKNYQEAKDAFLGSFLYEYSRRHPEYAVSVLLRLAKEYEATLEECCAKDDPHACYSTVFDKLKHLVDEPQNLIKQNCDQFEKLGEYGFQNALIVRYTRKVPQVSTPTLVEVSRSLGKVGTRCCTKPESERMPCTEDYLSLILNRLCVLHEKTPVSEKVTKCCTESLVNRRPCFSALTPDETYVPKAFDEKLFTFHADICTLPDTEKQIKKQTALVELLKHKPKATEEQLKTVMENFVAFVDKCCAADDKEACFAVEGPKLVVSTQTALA

For the molecule `COC(=O)c1ccccc1C1c2ccc(N)cc2Oc2cc(N)ccc21` [Dihydrorhodamine 123], the “Histopermeability for live animal imaging” value (shortened to “Histopermeability”) in the data set on neutrophil granules was “No (in vitro only)”.

For `Nc1cccc2ccc(/C=C/C(=O)c3ccc(O)cc3)cc12` [HAB, (E)-3-(8-aminonaphthalen-2-yl)-1-(4-hydroxyphenyl)prop-2-en-1-one], the “basicity, fold lower than that of acidotropic amines” value in [1] is given as “about 10^5 fold”. For the same molecule, the “labeling of lymphocytes, monocytes, erythrocytes and thrombocytes” value in data set [2] is reported as “weakly to faintly labeled”. For the same molecule, in the data set on Caenorhabditis elegans, the “microscopic visualization in C. elegans” value is “could not be microscopically visualized”. Moreover, in data set [3], the “bathochromic shift Δλem upon binding to BSA” value worked out at 133 nm and the “bathochromic shift Δλex upon binding to BSA” value is on record as 60 nm. In addition, the “fluorescence turn-on (FTO) upon binding to BSA” value in data set [3] (excitation 420 nm, BSA 10 mg ml^–1, HAB 50 μM) came to 21.5. In [4], the “labeling of activated neutrophils” value is on record as “intense labeling of cells at the level of subcellular granular structures” and the “labeling of non-activated neutrophils” value was “intense but diffuse fluorescent labeling”. Moreover, the “fold more hydrophilic than 4′-deshydroxy congener 6” value in data set [5] is listed as 2 fold. Further, the “toxicity of HAB” value in the data set with zebrafish larvae [6] is given as “absence of toxicity”. In addition, in data set [7] (10 μM, 72 hpf larvae, confocal plus DIC), the “compartment labeled within neutrophils” value is given as “co-localize with neutrophil granules”. Also, the “developmental stage at which labeling first appeared” value in data set [7] (10 μM, 60 min, ventral tail of embryo) was determined as 32 hpf. For the same molecule, the co-localization with macrophages entry in data set [7] (10 μM, Tg(mfap4:mCherry-F) 72 hpf larvae) is given as “did not co-localize”. The co-localization with neutrophils entry in [7] (10 μM, Tg(mpx:GAL4/UAS-E1b:nsfB-mCherry) 72 hpf larvae) was “perfectly colocalized with all neutrophils”. Besides, the “HAB labeling after or before formaldehyde fixation” value in data set [7] (1 or 4% formaldehyde, two hours, room temperature) is reported as “failed to detect HAB labeling”. For the same molecule, in data set [8] (toluene), the “fold higher quantum yield than 5-amino regioisomer 12” value is “ca. 20 fold”. Further, the “solvatochromism Δmaxλem” value in data set [8] is listed as approximately 140 nm. In addition, the “labeling in myeloperoxidase knock-out larvae” value with myeloperoxidase is “qualitatively and quantitatively indistinguishable from wild-type larvae”.

With `Nc1cccc2c(=O)[nH][nH]c(=O)c12` [Luminol], in the data set on neutrophil granules, the “Histopermeability” value is listed as “No (in vitro only)”.

Consider `COc1cc(/C=C/C(=O)c2ccc(Cl)cc2)ccc1O` [Compound 18, 4-hydroxy-3-methoxy-4′-chlorochalcone], for which, in the data set on chemokine CXCL12a, the “biological effects as inhibitor of CXCL12a” value is reported as “moderate biological effects” and the “fluorescent detection by GFP filters” value is reported as “not fluorescently detected”. Moreover, in the data set with zebrafish larvae [9] (100 μM, 72 hpf larvae), the type of staining entry is on record as “interstitial histological labeling”. Besides, the “fluorescence of 18 alone in larvae” value with zebrafish larvae [9] (100 μM, 72 hpf larvae, excitation 488 nm) is “green-yellow fluorescence”. For the same molecule, the cytopermeability entry with zebrafish larvae [9] (even at high concentration) was “not cytopermeable”.

Take `Nc1cccc2ccc(/C=C/C(=O)c3ccccc3)cc12` [Compound 6, (E)-3-(8-aminonaphthalen-2-yl)-1-phenylprop-2-en-1-one]: in data set [8], the “solvatochromism Δmaxλem” value is approximately 140 nm.

Take `CC1(C)Nc2cccc3c(N=Nc4ccc(N=Nc5ccccc5)c5ccccc45)ccc(c23)N1` [Sudan Black B]: the “Histopermeability” value with neutrophil granules is recorded as “No (FA fixation in vivo)”.

Source of the values: publication PMC6432617 (Chemical Science, 2019).
